# Legend:
# Homo sapiens [1] = assay: AUC(0 to infinity) as total radioactivity in human plasma at 100 mg, po administered as single dose by LC-MS/MS analysis; type: ADME, organism-based; design: dose 100 mg, route oral, dosed compound name [14C]lixivaptan, time infinity; settings: in vivo
# In short: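 Fasted healthy males took one oral 100 mg (200 µCi) [14C]lixivaptan dose. Plasma was drawn from predose to 144 h. Total radioactivity was measured by LSC and converted to ng-equiv/ml via the dose specific activity; lixivaptan by validated LC-MS/MS. Noncompartmental analysis: Cmax observed; kel by log-linear regression; AUC0-t by linear trapezoid; extrapolation as Cest/kel.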
# Canis familiaris [2] = assay: Tmax as total radioactivity in male beagle dog plasma at 10 mg/kg, po administered as single dose by LC-MS/MS analysis; type: ADME, organism-based, Canis lupus familiaris; design: dose 10 mg/kg, dosed compound name [14C]lixivaptan, route oral; settings: in vivo
# In short: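 Male beagles given 10 mg/kg [14C]drug oral suspension; jugular K2EDTA blood at 0.25-168 h. Parent by validated LC-MS/MS, total radioactivity by LSC; Tmax observed; t1/2 = 0.693/kel from terminal log-linear regression.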
# Canis familiaris [3] = assay: Cmax as total radioactivity in male beagle dog plasma at 10 mg/kg, po administered as single dose by LC-MS/MS analysis; type: ADME, organism-based, Canis lupus familiaris; design: dose 10 mg/kg, dosed compound name [14C]lixivaptan, route oral; settings: in vivo
# In short: (§1)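 Four male beagles were fasted 18 h and gavaged once with 10 mg/kg (2 ml/kg) [14C]lixivaptan as a 5.0 mg/ml water/pluronic F68 suspension. Jugular K2EDTA blood was sampled from 0.25 to 168 h. Plasma total radioactivity was counted by LSC as ng-equiv/ml and lixivaptan by validated LC-MS/MS. Noncompartmental Cmax, t1/2 and trapezoidal AUC were derived.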
# [4] = Drug recovery in feces of male Sprague-Dawley rat at 10 mg/kg, po administered as single dose via gavage measured after 168 hrs by liquid scintillation counting; type: ADME, organism-based; design: dose 10 mg/kg, dosed compound name [14C]lixivaptan, route oral; settings: in vivo
# In short: (§2)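 Intact SD rats (3/gender) dosed by gavage with [14C]drug 10 mg/kg (10 ml/kg, pluronic F68/water), housed in metabolism cages; urine and feces at 0-8, 8-24 h, then every 24 h to 7 days. Urine counted by LSC; feces homogenized 20% w/w in water, combusted, trapped CO2 counted; cage wash/debris included; % of dose.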
# Rattus norvegicus [5] = assay: Drug recovery in cage wash/debris of male Sprague-Dawley rat at 10 mg/kg, po administered as single dose via gavage measured after 168 hrs by liquid scintillation counting; type: ADME, organism-based; design: dose 10 mg/kg, dosed compound name [14C]lixivaptan, route oral; settings: in vivo; in short: as §2
# Rattus norvegicus [6] = assay: Total Drug recovery in female Sprague-Dawley rat at 10 mg/kg, po administered as single dose via gavage measured after 168 hrs by liquid scintillation counting; type: ADME, organism-based; design: dose 10 mg/kg, dosed compound name [14C]lixivaptan, route oral; settings: in vivo; in short: as §2
# [7] = Drug recovery in bile of bile duct-cannulated male Sprague-Dawley rat at 10 mg/kg, po administered as single dose via gavage measured from 0 to 48 hrs by liquid scintillation counting; type: ADME, organism-based; design: dose 10 mg/kg, dosed compound name [14C]lixivaptan, route oral; settings: in vivo
# In short: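 Bile-duct cannulated SD rats (n=5) got single gavage of [14C]drug 10 mg/kg as pluronic F68/water suspension. Bile collected on wet ice at 0-4, 4-8, 8-24, 24-48 h; drinking water supplemented with bile salts and electrolytes. Duplicate aliquots counted by liquid scintillation; expressed as % of dose.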
# [8] = Drug recovery in urine of male beagle dog at 10 mg/kg, po administered as single dose via gavage measured after 168 hrs by liquid scintillation counting; type: ADME, organism-based, Canis lupus familiaris; design: dose 10 mg/kg, dosed compound name [14C]lixivaptan, route oral; settings: in vivo
# In short: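 Four male beagles got 10 mg/kg (2 ml/kg) [14C]drug suspension (5.0 mg/ml, pluronic F68/water, 1.04 µCi/mg) by gavage. Urine and feces collected over dry ice at 0-8, 8-24 h, then every 24 h to 7 days; urine by LSC, fecal homogenates combusted then LSC; cage wash/debris included; % of dose.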
# Rattus norvegicus [9] = assay: AUC (0 to 24 hrs) in male Sprague-Dawley rat at 10 mg/kg, po administered as single dose via gavage; type: ADME, organism-based, Plasma; design: time < 24 hr, dose 10 mg/kg, dosed compound name [14C]lixivaptan, route oral; settings: in vivo
# In short: (§3)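 Sprague-Dawley rats (9/gender) were fasted 18 h and gavaged once with [14C]lixivaptan at 10 mg/kg (10 ml/kg), about 29.8 µCi/mg, suspended in deionized water with pluronic F68. Plasma came by cardiac puncture under isoflurane at 1, 8 and 24 h (3/gender/time) and was extracted twice with 2 volumes of acetonitrile. C18 radio-HPLC with a flow scintillation detector gave percent of plasma radioactivity per peak.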
# Rattus norvegicus [10] = assay: AUC (0 to 24 hrs) in female Sprague-Dawley rat at 10 mg/kg, po administered as single dose via gavage; type: ADME, organism-based, Plasma; design: time < 24 hr, dose 10 mg/kg, dosed compound name [14C]lixivaptan, route oral; settings: in vivo; in short: as §3
# Homo sapiens [11] = assay: AUC in human at 100 mg, po qd for 7 days; type: ADME, organism-based, Plasma; design: dosed compound name [14C]lixivaptan; settings: in vivo, 168 h
# Rattus norvegicus [12] = assay: AUC(0 to infinity) as total radioactivity in male Sprague-Dawley rat plasma at 10 mg/kg, po administered as single dose via gavage […]; type: ADME, organism-based; design: time infinity, dose 10 mg/kg, dosed compound name [14C]lixivaptan, route oral; settings: in vivo
# In short: (§4)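 Jugular-cannulated Sprague-Dawley rats (5/gender) were fasted 18 h and gavaged once with 10 mg/kg [14C]lixivaptan suspended in water/pluronic F68. K2EDTA blood was taken at 0.25–168 h, with donor blood replaced from 1 h on. Total radioactivity was read by LSC (ng-equiv/ml) and parent by validated LC-MS/MS. Noncompartmental Cmax, log-linear kel and trapezoidal AUC followed.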
# Rattus norvegicus [13] = assay: AUC(0 to t) as total radioactivity in female Sprague-Dawley rat plasma at 10 mg/kg, po administered as single dose via gavage by LC-MS/MS analysis; type: ADME, organism-based; design: dose 10 mg/kg, dosed compound name [14C]lixivaptan, route oral; settings: in vivo; in short: as §4
# Canis familiaris [14] = assay: AUC(0 to infinity) as total radioactivity in male beagle dog plasma at 10 mg/kg, po administered as single dose by LC-MS/MS analysis; type: ADME, organism-based, Canis lupus familiaris; design: time infinity, dose 10 mg/kg, dosed compound name [14C]lixivaptan, route oral; settings: in vivo; in short: as §1
# Homo sapiens [15] = assay: Drug level in human plasma at 100 mg, po administered as single dose measured after 0.5 hrs by liquid scintillation counting; type: ADME, organism-based; design: dosed compound name [14C]lixivaptan; settings: in vivo
# In short: (§5)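 Healthy male volunteers fasted ≥10 h, given single oral 100 mg (200 µCi) [14C]drug as two 50-mg capsules with 250 ml water. Plasma (from ~50 ml blood) at 0.5, 2, 4, 8, 12, 24, 36 h, profiled per subject. Acetonitrile extraction, C18 radio-HPLC with 0.2% formic acid acetonitrile/water gradient, on-line radioactivity detection as % plasma radioactivity; ng-equiv/ml from % × total radioactivity.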
# Homo sapiens [16] = assay: Drug level in human plasma at 100 mg, po administered as single dose measured after 8 hrs by liquid scintillation counting; type: ADME, organism-based; design: dosed compound name [14C]lixivaptan; settings: in vivo; in short: as §5
# Homo sapiens [17] = assay: Drug level in human plasma at 100 mg, po administered as single dose measured after 24 hrs by liquid scintillation counting; type: ADME, organism-based; design: dosed compound name [14C]lixivaptan; settings: in vivo; in short: as §5
# Homo sapiens [18] = assay: Drug level in human plasma at 100 mg, po administered as single dose measured after 36 hrs by liquid scintillation counting; type: ADME, organism-based; design: dosed compound name [14C]lixivaptan; settings: in vivo; in short: as §5
# Canis familiaris [19] = assay: Drug level in beagle dog plasma at 10 mg/kg, po administered as single dose measured after 8 hrs by liquid scintillation counting; type: ADME, organism-based, Canis lupus familiaris; design: dose 10 mg/kg, dosed compound name [14C]lixivaptan, route oral; settings: in vivo
# In short: (§6)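 Four male beagles fasted 18 h were gavaged once with [14C]lixivaptan at 10 mg/kg (2 ml/kg). The 5.0 mg/ml suspension was in deionized water with pluronic F68 (1.04 µCi/mg). Jugular K2EDTA plasma was taken at 2, 8 and 24 h and extracted twice with 2 volumes of acetonitrile. Profiling used C18 radio-HPLC (ammonium formate/acetonitrile gradient) with on-line flow scintillation detection. Each peak is reported as percent of plasma radioactivity.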
# Canis familiaris [20] = assay: Drug level in beagle dog plasma at 10 mg/kg, po administered as single dose measured after 24 hrs by liquid scintillation counting; type: ADME, organism-based, Canis lupus familiaris; design: dose 10 mg/kg, dosed compound name [14C]lixivaptan, route oral; settings: in vivo; in short: as §6
# Homo sapiens [21] = assay: Cmax in human at 100 mg, po; settings: in vivo
smiles,measurement,setting,value
Cc1ccc(F)cc1[14C](=O)Nc1ccc(C(=O)N2Cc3cccn3Cc3ccccc32)c(Cl)c1,AUC,Homo sapiens [1],26200 ng.Eq.hr/ml
same,Tmax,Canis familiaris [2],1.8 h
same,Cmax,Canis familiaris [3],3570 ngequiv/ml
same,Radiolabel recovery,[4],91%
same,Radiolabel recovery,Rattus norvegicus [5],2.2%
same,Radiolabel recovery,Rattus norvegicus [6],103%
same,Radiolabel recovery,[7],65.4%
same,Radiolabel recovery,[8],7.95%
same,AUC,Rattus norvegicus [9],632 ng.Eq.hr/ml
same,AUC,Rattus norvegicus [10],5580 ng.Eq.hr/ml
same,AUC,Homo sapiens [11],1860 ng.Eq.hr/ml
same,AUC,Rattus norvegicus [12],67100 ng.Eq.hr/ml
same,AUCt,Rattus norvegicus [13],36700 ng.Eq.hr/ml
same,AUC,Canis familiaris [14],94900 ng.Eq.hr/ml
same,Compound recovery,Homo sapiens [15],43.5%
same,Compound recovery,Homo sapiens [16],6.7%
same,Compound recovery,Homo sapiens [17],5.5%
same,Compound recovery,Homo sapiens [18],3.6%
same,Compound recovery,Canis familiaris [19],14.9%
same,Compound recovery,Canis familiaris [20],7.4%
same,Cmax,Homo sapiens [21],454 ngequiv/ml
